In ChEMBL document CHEMBL4038313, “Expanding the Antiviral Spectrum of 3-Fluoro-2-(phosphonomethoxy)propyl Acyclic Nucleoside Phosphonates: Diamyl Aspartate Amidate Prodrugs” (J Med Chem, 2017):

Assays:
[1] = test system: Human immunodeficiency virus 1; assay: Antiviral activity against CXCR4-tropic HIV-1 NL4-3 infected in human TZM-bl cells assessed as inhibition of virus-induced cytopathic effect preincubated with cells for 30 mins followed by viral infection measured after 48 hrs in presence of p-24 HIV-1 Ag by luciferase reporter gene assay; assay type: functional, cell-based; conditions: Human immunodeficiency virus 1, NL4-3, TZM-bl
How it was run: (§1)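 TZM-bl cells, 1 × 10^4 per well in DMEM with 10% FBS and 10 mM […], incubated 30 min at 37 °C with compound. Then HIV-1 NL4.3 (X4) or BaL (R5) added at 100 pg p24 Ag per well. After 48 h, cells lysed with luciferase substrate. Tat-induced luminescence read after 10 min dark incubation as a measure of replication.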

[2] = Selectivity index, ratio of CC50 for HepG2.2.15 cells to EC50 for HBV ayw1 infected in human HepG2(2.2.15) cells assessed as reduction in viral replication by measuring extracellular viral DNA copy
How it was run: (§2)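 HepG2.2.15 cells (two copies of HBV ayw1 genome), 1.5 × 10^4/well in DMEM with 2% FBS and 380 μg/mL G418. After 16–24 h, compound added in triplicate, medium with compound renewed at day 3. Supernatant collected at day 6, Pronase-treated, and extracellular HBV DNA measured by TaqMan qPCR (precore/core) against an HBV DNA standard curve. EC50/EC90 derived; CC50 by MTS uptake.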

[3] = test system: Human betaherpesvirus 5; assay: Antiviral activity against HCMV Davis strain infected in HEL cells assessed as inhibition of virus-induced cytopathic effect; assay type: functional, cell-based; conditions: Human betaherpesvirus 5, Davis
How it was run: (§3)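 HEL fibroblast monolayers inoculated with 100 CCID50 HCMV (AD-169, Davis) or 20 PFU VZV (TK+ Oka, TK− 07-1). Adsorbed 1–2 h, inoculum removed, then incubated with compound dilutions. HCMV cytopathicity or VZV plaques scored once untreated infected controls reached completion. EC50 is 50% reduction. SI is CC50/EC50, and the potency ratio is the ratio of EC50s.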

[4] = test system: Hepatitis B virus; assay: Antiviral activity against HBV ayw1 infected in human HepG2(2.2.15) cells assessed as reduction in viral replication by measuring extracellular viral DNA copy number after 6 days by real-time qPCR method; assay type: functional, cell-based; conditions: ayw1, HepG2 2.2.15, 144 h; how it was run: as §2
[5] = Cytotoxicity against human TZM-bl cells assessed as cell viability by tetrazolium dye assay; assay type: cell-based
[6] = Cytotoxicity against human HepG2.2.15 cells assessed as cell viability by tetrazolium dye uptake assay; assay type: cell-based, HepG2 2.2.15
How it was run: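 HepG2.2.15 cells (two integrated copies of HBV ayw1 genome) were seeded at 1.5 × 10^4 cells/well in DMEM with 2% FBS, 380 μg/mL G418, glutamine, antibiotics and nonessential amino acids. After 16−24 h, medium with various compound concentrations was added in triplicate and renewed on day 3. After 6 days of treatment, viability was read by MTS uptake and CC50 was calculated.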

[7] = test system: Human alphaherpesvirus 3; assay: Antiviral activity against thymidine kinase expressing Varicella-Zoster virus Oka strain assessed as inhibition of plaque formation; assay type: functional; conditions: Human alphaherpesvirus 3, strain Oka vaccine; how it was run: as §3
[8] = Selectivity index, ratio of CC50 for human TZM-bl cells to EC50 for CCR5 tropic HIV1 BaL infected in human TZM-bl cells; assay type: toxicity, cell-based; conditions: read-out: Ratio CC50/EC50
[9] = test system: Human alphaherpesvirus 3; assay: Antiviral activity against thymidine kinase deficient Varicella-Zoster virus 07-1 infected in HEL cells assessed as inhibition of plaque formation; assay type: functional, cell-based; conditions: Human alphaherpesvirus 3, 07-1, HEL; how it was run: as §3
[10] = test system: Human betaherpesvirus 5; assay: Antiviral activity against Human cytomegalovirus AD169 infected in HEL cells assessed as inhibition of virus-induced cytopathic effect; assay type: functional, cell-based; conditions: Human betaherpesvirus 5, AD169, HEL; how it was run: as §3
[11] = Selectivity index, ratio of CC50 for human TZM-bl cells to EC50 for CXCR4-tropic HIV-1 NL4-3 infected in human TZM-bl cells; assay type: toxicity, cell-based; conditions: read-out: Ratio CC50/EC50
[12] = Cytotoxic activity against HEL cells assessed as alteration of cell morphology after 3 days by microscopic method; assay type: cell-based; conditions: human
How it was run: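 HEL cells with compound; MCC is the lowest concentration giving microscopically detectable alteration of cell morphology.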

[13] = test system: Human immunodeficiency virus 1; assay: Antiviral activity against CCR5 tropic HIV1 BaL infected in human TZM-bl cells assessed as inhibition of virus-induced cytopathic effect preincubated with cells for 30 mins followed by viral infection measured after 48 hrs in presence of p-24 HIV-1 Ag by luciferase reporter gene assay; assay type: functional, cell-based; conditions: Human immunodeficiency virus 1, BaL; how it was run: as §1
[14] = test system: Human immunodeficiency virus 1; assay: (§4) Antiviral activity against CCR5 tropic HIV1 BaL infected in human PHA-stimulated PBMC assessed as inhibition of viral replication by measuring reduction in p24 antigen production preincubated with cells for 30 mins followed by viral infection measured on day 10 post infection in presence of IL-2 by ELISA; assay type: functional; conditions: Human immunodeficiency virus 1, BaL
How it was run: (§5)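 PBMCs stimulated with 2 μg/mL PHA for 3 days at 37 °C, then 5 × 10^5 cells/ml preincubated 30 min at 37 °C with serial compound dilutions plus 2 ng/mL IL-2. Infected with 1500 pg/well HIV-1 BaL or 500 pg/well other isolates. IL-2 re-added on days 3 and 6. Supernatant p24 Ag measured by ELISA at day 10. EC50 is 50% inhibition of replication.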

[15] = Cytotoxic activity against HEL cells assessed as reduction in cell proliferation after 3 days by coulter counting method; assay type: cell-based; conditions: human
How it was run: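 HEL cells seeded at 5 × 10^3/well, grown 24 h, then given compound for 3 days at 37 °C. Cell number counted by Coulter counter. CC50 is 50% reduction of proliferation relative to untreated controls, read from graphic plots.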

[16] = Selectivity index, ratio of CC50 for human PHA-stimulated PBMCs to IC50 for CCR5 tropic HIV1 BaL infected in human PHA-stimulated PBMC
[17] = Cytotoxicity against human PHA-stimulated PBMC assessed as cell viability by tetrazolium dye assay; assay type: cell-based
[18] = Selectivity index, ratio of CC50 for human PHA-stimulated PBMC to IC50 for CXCR4-tropic HIV-1 NL4-3 infected in human PHA-stimulated PBMC
[19] = test system: Human immunodeficiency virus 1; assay: as §4, with “CXCR4-tropic HIV-1 NL4-3” for “CCR5 tropic HIV1 BaL”; assay type: functional; conditions: Human immunodeficiency virus 1, NL4-3; how it was run: as §5

SMILES | EC50 [1] [µM] | Ratio CC50/EC50 [2] | EC50 [3] [µM] | EC50 [4] [µM] | EC90 [4] [µM] | CC50 [5] [µM] | CC50 [6] [µM] | EC50 [7] [µM] | selectivity ratio [8] | EC50 [9] [µM] | EC50 [10] [µM] | selectivity ratio [11] | MCC at 72 h [12] [µM] | EC50 [13] [µM] | IC50 [14] [µM] | CC50 at 72 h [15] [µM] | Ratio CC50/IC50 [16] | CC50 [17] [µM] | Ratio CC50/IC50 [18] | IC50 [19] [µM]
Cc1cn(C[C@@H](CF)OCP(=O)(O)O)c(=O)[nH]c1=O | 56.8 | 1 | > 338 | > 100 | > 100 | > 100 | > 100 | > 338 | 1 | 338 | > 338 | > 2 | > 338 | > 100 | – | – | – | – | – | –
Cc1cn(C[C@H](CF)OCP(=O)(O)O)c(=O)[nH]c1=O | 54.8 | 1 | > 338 | > 100 | > 100 | > 100 | > 100 | > 338 | 1 | > 338 | > 338 | > 2 | > 338 | > 100 | – | – | – | – | – | –
Nc1nc(O)c2ncn(C[C@@H](CF)OCP(=O)(O)O)c2n1 | 4.81 | >169 | 57 | 0.59 | 42.7 | > 100 | > 100 | 15.5 | > 26 | 12.5 | 127 | > 21 | > 311 | 3.79 | 1.14 | 65.4 | 32 | 36.4 | 130 | 0.28
Nc1ccn(C[C@H](CF)OCP(=O)(O)O)c(=O)n1 | 54.1 | 1 | > 356 | > 100 | > 100 | > 100 | > 100 | > 356 | 1 | > 356 | > 356 | > 2 | > 356 | > 100 | – | – | – | – | – | –
CCCCCOC(=O)C[C@H](NP(=O)(CO[C@@H](CF)Cn1cnc2c(N)ncnc21)Oc1ccccc1)C(=O)OCCCCC (stereo partly drawn) | 0.14 | 31 | > 31.4 | 1.06 | 16.9 | 37.6 | 33 | 3.81 | 342 | 8.24 | > 31.4 | 269 | 157 | 0.11 | 0.33 | 7.47 | 109 | 36.1 | >1388 | 0.026
CCCCCOC(=O)C[C@H](NP(=O)(CO[C@H](CF)Cn1ccc(N)nc1=O)Oc1ccccc1)C(=O)OCCCCC (stereo partly drawn) | > 69 | 1 | 2.02 | 41.9 | > 100 | 69 | 46.3 | 3.15 | < 1 | 1.32 | 0.76 | < 1 | 163 | > 69 | – | 74.7 | – | – | – | –
CCCCCOC(=O)C[C@H](NP(=O)(CO[C@@H](CF)Cn1ccc(N)nc1=O)Oc1ccccc1)C(=O)OCCCCC (stereo partly drawn) | > 54.2 | 1 | > 32.6 | 28 | 91.5 | 54.2 | 33.5 | > 32.6 | < 1 | > 32.6 | > 32.6 | < 1 | 32.6 | > 54.2 | – | – | – | – | – | –
Nc1ccn(C[C@@H](CF)OCP(=O)(O)O)c(=O)n1 | 41.9 | 1 | 27.1 | > 100 | > 100 | > 100 | > 100 | 71.1 | > 1 | 71.1 | 143 | > 2 | > 356 | 68.5 | – | > 356 | – | – | – | –
CCCCCOC(=O)C[C@H](NP(=O)(CO[C@@H](CF)Cn1cc(C)c(=O)[nH]c1=O)Oc1ccccc1)C(=O)OCCCCC (stereo partly drawn) | > 100 | <1 | > 31.9 | 47 | > 100 | > 100 | 34.2 | 31.9 | 1 | 12.7 | > 31.9 | 1 | 31.9 | > 100 | – | – | – | – | – | –
Nc1ncnc2c1ncn2C[C@H](CF)OCP(=O)(O)O | 29.2 | >9 | > 328 | 11.2 | > 100 | > 100 | > 100 | 172 | > 3 | > 328 | > 328 | > 3 | > 328 | 30.7 | 11.9 | – | 8 | 93.9 | 23 | 4.04
Nc1nc(O)c2ncn(C[C@H](CF)OCP(=O)(O)O)c2n1 | 4.57 | >204 | 62.3 | 0.49 | 82.5 | > 100 | > 100 | 62.3 | > 15 | 62.3 | 139 | > 22 | > 311 | 6.65 | 6.41 | – | 14.5 | 93.1 | 66 | 1.42
Nc1nc2c(ncn2COCCO)c(=O)[nH]1 [ACYCLOVIR] | – | – | – | – | – | – | – | 3.02 | – | 20.7 | – | – | > 444 | – | – | > 444 | – | – | – | –
O=c1[nH]c(=O)n([C@H]2C[C@H](O)[C@@H](CO)O2)cc1/C=C/Br [BRIVUDINE] | – | – | – | – | – | – | – | 0.055 | – | 5.21 | – | – | > 300 | – | – | > 300 | – | – | – | –
Nc1ccn(C[C@@H](CO)OCP(=O)(O)O)c(=O)n1 [CIDOFOVIR] | – | – | 3.74 | – | – | – | – | – | – | – | 2.49 | – | > 358 | – | – | > 358 | – | – | – | –
Nc1nc2c(ncn2COC(CO)CO)c(=O)[nH]1 [GANCICLOVIR] | – | – | 16.5 | – | – | – | – | – | – | – | – | – | > 391 | – | – | > 391 | – | – | – | –
CC(C)OC(=O)[C@H](C)N[P@](=O)(CO[C@H](C)Cn1cnc2c(N)ncnc21)Oc1ccccc1 [TENOFOVIR ALAFENAMIDE] | – | – | – | – | – | – | – | – | – | – | – | – | – | – | 0.01 | – | 132 | 1.32 | 1320 | 0.001
